Data on five molecules can be found in ChEMBL document CHEMBL4219124, “Alleviating CYP and hERG liabilities by structure optimization of dihydrofuran-fused tricyclic benzo[d]imidazole series - Potent, selective and orally efficacious microsomal prostaglandin E synthase-1 (mPGES-1) inhibitors: Part-2” (Bioorg Med Chem Lett, 2018).

Changes are numbered by the printed parent chain.

Series [1] is described as follows: Half life in Beagle dog at 10 mg/kg, po. Type of series: ADME, organism-based, Canis lupus familiaris. The conditions noted are these: in vivo. Put shortly: (§1)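 Half-life calculated from plasma profiles after oral dosing at 10 mg/kg. Rat: male Sprague-Dawley, 0.5% methylcellulose suspension, n = 3. Dog and cynomolgus monkey: Tween 80 (2.5 μL/mL) + 0.5 (w/v) MC suspension.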

The nature of series [2]: Tmax in Dunkin-Hartley guinea pig at 10 mg/kg, po. It counts as ADME, organism-based, Cavia porcellus. As to conditions: in vivo. Summed up: (§2)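 Tmax from oral 10 mg/kg dosing. Rat: male Sprague-Dawley, 0.5% MC suspension, n = 3. Guinea pig: 20% NMP + 0.5% MC suspension, n = 3. Dog and monkey: 2.5 μL/mL Tween 80 + 0.5% MC suspension.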
The nature of series [3]: Tmax in Sprague-Dawley rat at 10 mg/kg, po. The conditions noted are these: in vivo. Type of series: ADME, organism-based. Put shortly: as §2
Series [4] in a line: Apparent volume of distribution in Beagle dog at 1 mg/kg, iv. Type of series: ADME, organism-based, Canis lupus familiaris. As to conditions: in vivo, read-out: Vz. Summed up: (§3)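 Intravenous dose of 1 mg/kg; clearance and Vz derived from the i.v. arm. Rat (male Sprague-Dawley) vehicle 20% NMP + 20% ethanol + 60% PEG 200, mean ± SD (n = 3). Dog vehicle 20% NMP + 20% EtOH + 10% PG + 50% PEG 200:water (3:2). Monkey vehicle 10% NMP + 10% ethanol + 10% PEG + 70% PEG200:water (3:2).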

Series [5] can be described thus: AUC (0 to 24 hrs) in Dunkin-Hartley guinea pig at 10 mg/kg, po. It counts as ADME, organism-based, Cavia porcellus. As to conditions: in vivo. Details: time < 24 hr, dose 10 mg/kg, route oral. Put shortly:
(§4)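 Single oral dose of 10 mg/kg. Cmax and AUC0-24 taken from the oral arm. Rat: male Sprague-Dawley, dosed in 0.5% methylcellulose suspension, mean ± SD (n = 3). Guinea pig: 20% NMP + 0.5% MC suspension, mean ± SD (n = 3). Dog and cynomolgus monkey: 2.5 μL/mL Tween 80 + 0.5 (w/v) MC suspension.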

Series [6] can be described thus: Apparent volume of distribution in Sprague-Dawley rat at 1 mg/kg, iv. It counts as ADME, organism-based. As to conditions: in vivo, read-out: Vz. Put shortly: as §3
A short description of series [7]: Clearance in Sprague-Dawley rat at 1 mg/kg, iv. As to conditions: in vivo. It counts as ADME, organism-based. Put shortly: as §3
Series [8] can be described thus: Half life in cynomolgus monkey at 10 mg/kg, po. It counts as ADME, organism-based, Macaca fascicularis. As to conditions: in vivo. Put shortly: as §1
Series [9] deals with T1, Cytosolic phospholipase A2 (Homo sapiens) (UniProt P47712).
T1 sequence (whole entry): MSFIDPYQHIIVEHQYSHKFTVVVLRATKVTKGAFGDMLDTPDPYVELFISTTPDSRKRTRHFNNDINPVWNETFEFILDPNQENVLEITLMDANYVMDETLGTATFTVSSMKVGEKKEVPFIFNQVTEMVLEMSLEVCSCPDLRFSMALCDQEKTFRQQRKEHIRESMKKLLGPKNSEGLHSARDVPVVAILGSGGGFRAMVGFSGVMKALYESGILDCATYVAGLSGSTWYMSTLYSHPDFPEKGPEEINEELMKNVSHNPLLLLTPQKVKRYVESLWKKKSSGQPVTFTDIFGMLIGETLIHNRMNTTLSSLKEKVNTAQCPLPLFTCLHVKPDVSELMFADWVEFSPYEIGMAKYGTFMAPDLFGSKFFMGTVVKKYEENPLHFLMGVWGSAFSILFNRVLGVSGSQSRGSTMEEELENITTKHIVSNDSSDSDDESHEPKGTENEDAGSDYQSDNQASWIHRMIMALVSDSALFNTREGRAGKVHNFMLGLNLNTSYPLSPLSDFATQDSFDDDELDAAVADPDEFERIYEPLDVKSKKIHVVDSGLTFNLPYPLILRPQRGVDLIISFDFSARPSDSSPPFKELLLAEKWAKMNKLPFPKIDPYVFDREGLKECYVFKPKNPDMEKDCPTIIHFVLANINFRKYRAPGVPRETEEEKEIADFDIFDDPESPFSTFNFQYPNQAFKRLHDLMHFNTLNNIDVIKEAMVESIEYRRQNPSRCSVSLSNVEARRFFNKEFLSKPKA
In words: Inhibition of cPLA2 (unknown origin) at 10 uM relative to control. Put shortly:
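Selectivity panel against other prostanoid-pathway enzymes. % inhibition values are means of at least two experiments, each in duplicate.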

The target of series [10] is T2, Prostaglandin E synthase (Homo sapiens, UniProt O14684).
T2 sequence (O14684 whole entry): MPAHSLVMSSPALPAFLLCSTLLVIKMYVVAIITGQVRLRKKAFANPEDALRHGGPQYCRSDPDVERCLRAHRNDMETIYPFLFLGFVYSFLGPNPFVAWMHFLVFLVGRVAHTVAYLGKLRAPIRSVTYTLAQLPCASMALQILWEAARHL
In words: Inhibition of mPGES1 in human A549 cells assessed as reduction in IL-1beta-induced PGE2 production preincubated for 30 mins followed by incubation with IL-1beta for 16 to 20 hrs measured after 10 mins by HTRF assay. Type of series: cell-based. A general note: Time-resolved FRET reads energy transfer from a long-lived donor to a nearby acceptor.

In series [11] the target is T3, Prostaglandin E synthase (Macaca fascicularis) (UniProt Q6PWL6).
T3 sequence (whole entry): T2 sequence (O14684 whole entry) with V7A, V108L, A112V
Description: Inhibition of mPGES1 in rhesus monkey whole blood assessed as reduction in LPS-induced PGE2 production at 10 uM measured after 20 to 24 hrs relative to control. The conditions noted are these: Macaca mulatta. Put shortly:
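Rhesus monkey whole blood stimulated with LPS; PGE2 inhibition measured relative to vehicle control […]. At least two experiments, each in duplicate; run by an external contract lab.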

Series [12] can be described thus: Cmax in Sprague-Dawley rat at 10 mg/kg, po. It counts as ADME, organism-based. Details: dose 10 mg/kg, route oral. The conditions noted are these: in vivo. Put shortly: as §4
Series [13] is described as follows: Cmax in cynomolgus monkey at 10 mg/kg, po. It counts as ADME, organism-based, Macaca fascicularis. The conditions noted are these: in vivo. Details: dose 10 mg/kg, route oral. Summed up:
as §4

Series [14] in a line: Ratio of drug uptake in brain to plasma of Sprague-Dawley rat at 10 mg/kg, po. As to conditions: read-out: BPR. Type of series: ADME, organism-based.
In series [15] the target is T4, Nuclear receptor subfamily 1 group I member 2 (Homo sapiens, UniProt O75469).
T4 sequence (O75469 whole entry): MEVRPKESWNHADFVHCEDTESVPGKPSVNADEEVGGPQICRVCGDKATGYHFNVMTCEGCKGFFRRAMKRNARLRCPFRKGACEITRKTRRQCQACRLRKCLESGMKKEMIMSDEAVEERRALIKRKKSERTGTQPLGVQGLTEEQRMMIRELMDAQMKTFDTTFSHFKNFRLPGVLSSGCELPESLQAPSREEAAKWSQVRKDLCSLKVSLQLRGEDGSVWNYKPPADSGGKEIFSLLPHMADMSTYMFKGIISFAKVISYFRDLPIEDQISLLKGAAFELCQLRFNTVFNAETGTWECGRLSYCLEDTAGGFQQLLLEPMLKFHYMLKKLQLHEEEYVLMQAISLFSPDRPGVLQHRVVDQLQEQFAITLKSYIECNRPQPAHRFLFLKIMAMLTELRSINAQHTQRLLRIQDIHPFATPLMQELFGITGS
Description: Activation of human PXR at 10 uM relative to rifampicin. Type of series: ADME. Summed up: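 Activation of human PXR with test compound at 10 µM, expressed relative to the rifampicin effect.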

In series [16] the test system is Prostaglandin F synthase (Homo sapiens). Description: Inhibition of human PGF synthase assessed as decrease in PGF2alpha production at 10 uM relative to control.

Take `Cc1cccc(Cl)c1Nc1nc2cc(C(=O)Nc3cc(C(F)(F)F)ccc3F)c3c(c2[nH]1)CC(C)(C)O3`: the half-life in series [1] is 20 h; in [8] it was 12 h. Besides, the values for the Tmax in series [2] and in [3] were 1 h and 4 h, respectively. Besides, the values for the Vd in series [4] and in series [6] were 9.17 L/kg and 4.84 L/kg, respectively. Besides, the AUC(0-t) at 24 h in [5] worked out at 408 ng·h/mL. In series [7], this molecule registered a clearance of 8.2 mL/min/kg. The inhibition in series [9] was determined as 5.1%; in series [11], 48.2%; in series [16], 17.9%. Further, the IC50 in [10] was 30 nM. The Cmax in series [12] was found to be 210 ng/mL; in [13], 499 ng/mL. Also, the Kp in series [14] worked out at 0.04. The same molecule came in with an Activity in series [15] of 57%.

On to `CC1(C)Cc2c(c(C(=O)Nc3ccc(C(F)(F)F)cn3)cc3nc(Nc4c(Cl)cccc4Cl)[nH]c23)O1`, for which the half-life was 17 h in series [1] and 5.3 h in [8]. The Tmax worked out at 12 h in [2] and 4 h in series [3]. For the same molecule, the Vd in series [4] turned out to be 5.4 L/kg; in series [6], 3.77 L/kg. Moreover, the AUC(0-t) at 24 h in series [5] turned out to be 639 ng·h/mL. In series [7], the clearance stood at 16.2 mL/min/kg. The inhibition was determined as 4.3% in [9], 37% in [11] and 15.4% in [16]. In addition, the IC50 in series [10] amounted to 4.1 nM. In addition, the values for the Cmax in series [12] and in [13] were 344 ng/mL and 323 ng/mL, respectively. Besides, the Kp in [14] came to 0.16. In series [15], the Activity was 46%.

As to `Cn1c(Nc2c(F)cccc2Cl)nc2cc(C(=O)Nc3cccc(C(F)(F)F)c3)c3c(c21)CC(C)(C)O3`, the inhibition was found to be 10.6% in series [9] and 61.4% in [16]. For the same molecule, in series [10], the IC50 came to 3 nM.

Take `CC1(C)Cc2c(c(C(=O)Nc3cc(C(F)(F)F)ccc3F)cc3nc(Nc4c(F)cccc4Cl)[nH]c23)O1`: the inhibition came to 22.9% in [9] and 99.2% in series [16]. The IC50 in series [10] was 9.6 nM.

As for `CC1(C)Cc2c(c(C(=O)Nc3ccc(F)c(C(F)(F)F)c3)cc3nc(Nc4c(F)cccc4Cl)[nH]c23)O1`, the half-life in [1] is 14.4 h; in [8] it was 6.45 h. The Tmax in series [2] and in [3] was 2 h throughout. In addition, the Vd in series [4] worked out at 1.94 L/kg; in series [6], 3.85 L/kg. In series [5], this molecule came in with an AUC(0-t) at 24 h of 4120 ng·h/mL. In [7], this molecule had a clearance of 11.2 mL/min/kg. The IC50 in series [10] was determined as 14 nM. Moreover, the inhibition in series [11] was found to be 50.4%; in series [16], 100%. Further, the maximum concentration (Cmax) in series [12] came out at 995 ng/mL; in [13] it was 680 ng/mL. Further, the Kp in series [14] came out at 0.18. The Activity in series [15] turned out to be 34%.

The half-life is the time needed for the level to fall by half in the phase considered. For orientation: Tmax means the time at which the peak concentration occurs. The AUC(0-t) is exposure summed from dosing to a finite time, without extrapolation to infinity. The term clearance denotes the rate of elimination divided by the concentration. For orientation: inhibition means the share of the control response that was lost under treatment. Usually IC50 stands for the point on the concentration scale where inhibition reaches its midpoint. By Cmax is commonly meant the peak of the concentration-time curve.
